ChEMBL document CHEMBL4359895, “Discovery and biological evaluation of darolutamide derivatives as inhibitors and down-regulators of wild-type AR and the mutants” (Eur J Med Chem, 2019)
Active and inactive are the calls of the source. The calls are words filed in the database; no cut-off is given here.

Experiments:
PC-3 = assay: Cytotoxicity against human PC3 assessed as reduction in cell viability incubated for 6 days by CCK-8 assay; assay type: cell-based; details: PC-3, 144 h
Summary of the method: (§1)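 Cell proliferation assay run on LNCaP/AR, VCaP, 22Rv1, PC-3 and L-02 cells, with PC-3 and L-02 serving as AR-independent toxicity controls. IC50 fitted in GraphPad Prism 5 as the mean of at least two experiments, each in duplicate. Deviations under 35%.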

LNCaP = assay: Antiproliferative activity against human LNCAP expressing AR assessed as reduction in cell viability incubated for 6 days by CCK-8 assay; assay type: functional, cell-based; details: 144 h; summary of the method: as §1
VCaP = assay: Antiproliferative activity against human VCaP expressing AR assessed as reduction in cell viability incubated for 6 days by CCK-8 assay; assay type: functional, cell-based; details: 144 h; summary of the method: as §1
CWR22R = assay: Antiproliferative activity against human 22Rv1 expressing AR assessed as reduction in cell viability incubated for 6 days by CCK-8 assay; assay type: functional, cell-based; details: 22Rv1, 144 h; summary of the method: as §1
L02 = assay: Cytotoxicity against human L02 assessed as reduction in cell viability incubated for 6 days by CCK-8 assay; assay type: cell-based; details: L02, 144 h; summary of the method: as §1
[1] = target: T1, Androgen receptor (Homo sapiens) (UniProt P10275); assay: Inhibition of AR in human HEK293 cells assessed as decrease in receptor transactivation at 10 uM incubated for 24 hrs by dual luciferase reporter gene assay; assay type: cell-based
T1 sequence (whole entry): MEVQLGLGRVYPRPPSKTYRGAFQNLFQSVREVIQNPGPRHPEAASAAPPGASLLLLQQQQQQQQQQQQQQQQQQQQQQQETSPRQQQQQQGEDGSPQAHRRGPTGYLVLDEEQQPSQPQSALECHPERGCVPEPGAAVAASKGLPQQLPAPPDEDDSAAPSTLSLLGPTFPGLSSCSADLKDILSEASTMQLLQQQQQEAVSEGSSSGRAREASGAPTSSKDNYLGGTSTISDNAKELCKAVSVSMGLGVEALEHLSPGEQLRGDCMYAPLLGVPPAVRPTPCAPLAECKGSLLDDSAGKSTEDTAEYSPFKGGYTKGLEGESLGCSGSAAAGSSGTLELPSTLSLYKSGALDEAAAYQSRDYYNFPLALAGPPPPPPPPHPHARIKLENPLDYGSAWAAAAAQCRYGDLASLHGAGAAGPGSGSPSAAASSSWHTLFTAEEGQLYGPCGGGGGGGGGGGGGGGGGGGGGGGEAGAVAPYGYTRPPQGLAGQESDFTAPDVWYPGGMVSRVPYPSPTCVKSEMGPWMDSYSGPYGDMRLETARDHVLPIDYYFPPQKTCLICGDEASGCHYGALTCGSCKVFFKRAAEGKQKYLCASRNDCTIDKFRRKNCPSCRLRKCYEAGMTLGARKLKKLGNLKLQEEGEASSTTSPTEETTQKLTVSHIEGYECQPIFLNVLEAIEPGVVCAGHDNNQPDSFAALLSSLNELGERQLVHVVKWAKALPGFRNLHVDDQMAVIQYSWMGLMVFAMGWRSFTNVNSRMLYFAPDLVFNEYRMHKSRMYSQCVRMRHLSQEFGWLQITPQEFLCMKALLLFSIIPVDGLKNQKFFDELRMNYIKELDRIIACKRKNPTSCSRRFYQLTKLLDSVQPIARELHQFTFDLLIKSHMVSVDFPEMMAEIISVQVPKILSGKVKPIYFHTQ
Summary of the method: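 HEK 293 cells transiently co-transfected with wt-AR expression vector and an androgen-responsive luciferase reporter construct. Cells given 2 nM testosterone plus 10 µM test compound (final concentrations). Read-out by luciferase, mean ± SD, n = 3.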

Row | Compound | IC50 (LNCaP) [nM] | IC50 (VCaP) [nM] | inhibition [1] | IC50 (PC-3) [µM] | IC50 (CWR22R) [µM] | IC50 (L02) [µM]
1 | C[C@@H](Cn1ccc(-c2ccc(C#N)c(Cl)c2)n1)NS(=O)(=O)c1cccnc1 | 6140 | 2450 |  | > 30 |  | 
2 | Cc1ccnc(N[C@@H](C)Cn2ccc(-c3ccc(C#N)c(Cl)c3)n2)n1 | 1330 | 850 |  | > 30 | 4.76 | > 30
3 | CC(=O)c1cc(C(=O)N[C@@H](C)Cn2ccc(-c3cc(F)c(C#N)c(Cl)c3)n2)n[nH]1 | 1100 |  |  | > 30 | > 30 | 27.7
4 | CC(O)c1cccc(C(=O)N[C@@H](C)Cn2ccc(-c3ccc(C#N)c(Cl)c3)n2)c1 (stereo not given in full) | 2280 | 900 | Active | > 30 | 20.1 | 
5 | C[C@@H](Cn1ccc(-c2ccc(C#N)c(Cl)c2)n1)Nc1cccc2cnccc12 | 870 | > 30000 |  |  | 21.2 | 
6 | C[C@@H](Cn1ccc(-c2ccc(C#N)c(Cl)c2)n1)NC(=O)C1CC(=O)C1 | 3040 | 22500 |  | > 30 |  | 
7 | C[C@@H](Cn1ccc(-c2ccc(C#N)c(Cl)c2)n1)Nc1nccc(Cl)n1 | 1400 | > 30000 |  | > 30 | > 30 | 
8 | C[C@@H](Cn1ccc(-c2ccc(C#N)c(Cl)c2)n1)Nc1cccnc1 | 430 | > 30000 | Active | > 30 | 21.6 | > 30
9 | CC(=O)c1cccc(NC(=O)C(C)Cn2ccc(-c3ccc(C#N)c(Cl)c3)n2)c1 (racemic) | 1540 | 2980 |  | > 30 |  | 
10 | CC(Cn1ccc(-c2ccc(C#N)c(Cl)c2)n1)C(=O)Nc1cc[nH]n1 (racemic) | > 30000 | > 30000 |  | > 30 |  | 
11 | CC(=O)c1ccc(S(=O)(=O)N[C@@H](C)Cn2ccc(-c3ccc(C#N)c(Cl)c3)n2)cc1 | 5230 | 3950 |  | > 30 |  | 
12 | C[C@@H](Cn1ccc(-c2ccc(C#N)c(Cl)c2)n1)Nc1cncnc1 | 2070 | > 30000 |  | > 30 | > 30 | > 30
13 | C[C@@H](Cn1ccc(-c2ccc(C#N)c(Cl)c2)n1)NC(=O)c1cccc(OCC(O)CO)c1 (stereo not given in full) | 740 | 590 |  | > 30 | > 30 | > 30
14 | C[C@@H](Cn1ccc(-c2ccc(C#N)c(Cl)c2)n1)NC(=O)c1cc[nH]n1 | 1000 |  |  | 18.7 | > 30 | > 30
15 | CC(=O)c1ccc(C(=O)N[C@@H](C)Cn2ccc(-c3ccc(C#N)c(Cl)c3)n2)cc1 | 3600 | 1400 |  | > 30 |  | 15.3
16 | C[C@@H](Cn1ccc(-c2ccc(C#N)c(Cl)c2)n1)Nc1cccc2cccnc12 | 790 | > 30000 |  |  | > 30 | 
17 | C[C@@H](Cn1ccc(-c2ccc(C#N)c(Cl)c2)n1)Nc1ncccn1 | 1180 | 480 |  | > 30 | 12.5 | > 30
18 | CC(O)c1cc(C(=O)N[C@H](C)Cn2ccc(-c3ccc(C#N)c(Cl)c3)n2)n[nH]1 (stereo not given in full) | 1650 |  |  | > 30 | > 30 | 
19 | C[C@@H](Cn1ccc(-c2ccc(C#N)c(Cl)c2)n1)Nc1ccncc1 | 2560 | 9900 |  |  | 11.5 | 
20 | C[C@@H](Cn1ccc(-c2ccc(C#N)c(Cl)c2)n1)Nc1ccccc1 | 710 | > 30000 |  | 3.21 | > 30 | 29.4
21 | C[C@@H](Cn1ccc(-c2ccc(C#N)c(Cl)c2)n1)Nc1ccccn1 | 1110 |  |  |  | > 30 | 

The next lines start with results.

Row | IC50 (LNCaP) [nM] | IC50 (VCaP) [nM] | inhibition [1] | Compound | IC50 (PC-3) [µM] | IC50 (CWR22R) [µM] | IC50 (L02) [µM]
22 | 2460 | 5230 |  | COC(=O)/C=C/C(=O)N[C@@H](C)Cn1ccc(-c2ccc(C#N)c(Cl)c2)n1 | > 30 |  | 
23 | 1810 | 2190 |  | C[C@@H](Cn1ccc(-c2ccc(C#N)c(Cl)c2)n1)NC(=O)c1ccccc1F | > 30 |  | 
24 | 1630 | 5120 |  | C[C@@H](Cn1ccc(-c2cc(F)c(C#N)c(Cl)c2)n1)NC(=O)Nc1cc(C(C)(C)C)[nH]n1 | > 30 |  | 15
25 | 3410 | 1540 |  | COc1ccc(C(=O)N[C@@H](C)Cn2ccc(-c3ccc(C#N)c(Cl)c3)n2)cc1 | > 30 |  | 
26 | 13000 | > 30000 |  | C[C@@H](Cn1ccc(-c2ccc(C#N)c(Cl)c2)n1)Nc1ccc2ncccc2c1 |  |  | 
27 | 1130 |  |  | CC(=O)c1cc(C(=O)N[C@@H](C)Cn2ccc(-c3ccc(C#N)c(Cl)c3)n2)n[nH]1 | > 30 | > 30 | 
28 | > 30000 | 13600 |  | C[C@@H](Cn1ccc(-c2ccc(C#N)c(Cl)c2)n1)NS(=O)(=O)c1cn(C)cn1 | > 30 |  | 
29 | 1870 | 1940 |  | C[C@@H](Cn1ccc(-c2ccc(C#N)c(Cl)c2)n1)Nc1cnc2ccccc2c1 |  | 6.04 | 
30 | 2660 | 2700 |  | C[C@@H](Cn1ccc(-c2ccc(C#N)c(Cl)c2)n1)Nc1nc(Cl)nc2nc[nH]c12 | > 30 | 4.38 | 14.5
31 | 4150 | > 30000 | Active | CC(Cn1ccc(-c2ccc(C#N)c(Cl)c2)n1)C(=O)Nc1cccc(C(C)O)c1 (racemic) | > 30 |  | 
32 | 850 | 2000 |  | C[C@H](Cn1ccc(-c2ccc(C#N)c(Cl)c2)n1)Nc1ncnc2nc[nH]c12 | 1.56 | 10.6 | 
33 | 7700 | 4610 |  | C[C@@H](Cn1ccc(-c2ccc(C#N)c(Cl)c2)n1)Nc1ccc2ccccc2c1 |  | 4.61 | 26.8
34 | 870 | 28100 |  | C[C@@H](Cn1ccc(-c2ccc(C#N)c(Cl)c2)n1)Nc1cccc2ccccc12 |  | > 30 | 
35 | 2660 | 3220 |  | C[C@@H](Cn1ccc(-c2ccc(C#N)c(Cl)c2)n1)Nc1ccc2cccnc2c1 | 11.2 | 5.82 | 
36 | 2300 | 870 |  | C[C@@H](Cn1ccc(-c2ccc(C#N)c(Cl)c2)n1)Nc1ccc2ccccc2n1 | > 30 | 7.95 | 
37 | 1910 | 1580 |  | C[C@@H](Cn1ccc(-c2ccc(C#N)c(Cl)c2)n1)Nc1cc2ccccc2cn1 |  | 12 | 
38 | 970 | > 30000 |  | C[C@H](Cn1ccc(-c2ccc(C#N)c(Cl)c2)n1)Nc1ncnc2ccccc12 |  | 9.71 | 
39 | 490 | 2130 |  | C[C@@H](Cn1ccc(-c2ccc(C#N)c(Cl)c2)n1)Nc1ccc2c(ccn2C)c1 |  | 12 | 
40 | 4810 | 2410 |  | C[C@@H](Cn1ccc(-c2ccc(C#N)c(Cl)c2)n1)Nc1ccnc2ccccc12 |  | 4.29 | 
41 | 3090 | 4020 |  | C[C@@H](Cn1ccc(-c2ccc(C#N)c(Cl)c2)n1)Nc1cccc2ccncc12 | 5.13 | 4.72 | 
42 | 2100 | 1470 |  | C[C@@H](Cn1ccc(-c2ccc(C#N)c(Cl)c2)n1)Nc1nccc2ccccc12 | > 30 | 3.57 | 
43 | 510 | 2260 |  | C[C@@H](Cn1ccc(-c2ccc(C#N)c(Cl)c2)n1)Nc1ccc2cnccc2c1 |  | 2.98 | 
44 | 1830 |  |  | C[C@@H](Cn1ccc(-c2ccc(C#N)c(Cl)c2)n1)NC(=O)c1ccccc1 | > 30 |  | 
45 | 2280 | 12400 |  | C[C@@H](Cn1ccc(-c2ccc(C#N)c(Cl)c2)n1)Nc1cncc2ccccc12 |  |  | 
46 | 3690 | 910 |  | CC(O)c1ccc(C(=O)N[C@@H](C)Cn2ccc(-c3ccc(C#N)c(Cl)c3)n2)cc1 (stereo not given in full) | > 30 | 9.05 | > 30
